# Active and inactive are the calls of the source. No cut-off for these calls is given here.
# Assays:
# [1] = Selectivity index, ratio of IC50 for African green monkey Vero cells to IC50 for Trypanosoma cruzi (IRHOD/CO/2008/SN3) trypomastigotes; format: toxicity, cell-based; conditions: read-out: Ratio IC50
# Procedure, shortened: (§1)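 SI calculated as IC50 on Vero cells divided by IC50 on the corresponding parasite form (epimastigote, amastigote or trypomastigote).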
# [2] = Selectivity index, ratio of IC50 for African green monkey Vero cells to IC50 for Trypanosoma cruzi (IRHOD/CO/2008/SN3) epimastigotes; format: toxicity, cell-based; conditions: read-out: Ratio IC50; procedure, shortened: as §1
# [3] = Selectivity index, ratio of IC50 for African green monkey Vero cells to IC50 for Trypanosoma cruzi (IRHOD/CO/2008/SN3) amastigotes; format: toxicity, cell-based; conditions: read-out: Ratio IC50; procedure, shortened: as §1
# [4] = tested on: Vero; test: Cytotoxicity against African green monkey Vero cells assessed as cell viability after 72 hrs by propidium iodide staining-based flow cytometric analysis; conditions: Chlorocebus sabaeus
# Procedure, shortened: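 Vero cells in RPMI with 10% inactivated FBS at 37 °C, 5% CO2, treated 72 h across 1–100. Stained with propidium iodide, then fluorescein diacetate (100 ng/mL), each 10 min at 28 °C in the dark. Cells spun at 400 g, washed in PBS, analysed by flow cytometry. % viability versus control; IC50 by linear regression.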
# [5] = tested on: Trypanosoma cruzi; test: Antitrypanosomal activity against Trypanosoma cruzi (IRHOD/CO/2008/SN3) trypomastigotes infected in Balb/c albino mouse after 24 hrs by Neubauer chamber counting analysis; format: functional, organism-based
# Procedure, shortened: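 Blood taken at the day-7 parasitemia peak from BALB/c mice infected with SN3. Diluted with uninfected murine blood to 4 × 10⁶ trypomastigotes/mL, then 1:2 in RPMI 1640 (2 × 10⁶/mL). Drugs (DMSO stocks) at 100, 50, 25, 10 and 1; incubated 24 h at 4–8 °C. Neubauer chamber counts; IC50 by linear regression; three repeats.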
# [6] = tested on: Trypanosoma cruzi; test: Antitrypanosomal activity against Trypanosoma cruzi (IRHOD/CO/2008/SN3) amastigotes infected in African green monkey Vero cells after 72 hrs by Giemsa staining-based microscopic analysis; format: functional, organism-based
# Procedure, shortened: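 SN3 strain. Vero cells in RPMI with 10% inactivated FBS at 37 °C, 5% CO2, seeded at 1 × 10⁴ cells/well on coverslips and grown 2 days. Infected with metacyclic forms at 10:1 for 24 h, then washed. Drugs at 100, 50, 25, 10 and 1 for 72 h. Methanol fixation, Giemsa stain, amastigotes counted over 200 host cells. IC50 by linear regression; mean of four experiments.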
# [7] = tested on: Trypanosoma cruzi; test: Antitrypanosomal activity against Trypanosoma cruzi (IRHOD/CO/2008/SN3) epimastigotes after 72 hrs by Neubauer chamber counting analysis; format: functional, organism-based
# Procedure, shortened: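 SN3 epimastigotes grown in MTL medium with 10% inactivated FBS at 28 °C. Compounds dissolved in DMSO (0.01% final) and added at 100, 50, 25, 10 and 1. Parasites counted at 72 h in a Neubauer haemocytometer. IC50 from linear regression of Kc values; averages of four experiments.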
# [8] = tested on: Trypanosoma cruzi; test: Antitrypanosomal activity against Trypanosoma cruzi (IRHOD/CO/2008/SN3) epimastigotes assessed as plasma membrane with scalloped appearance with undulations and discontinuities at IC25 after 96 hrs by transmission electron microscopic analysis; format: functional, organism-based
# [9] = tested on: Trypanosoma cruzi; test: Antitrypanosomal activity against Trypanosoma cruzi (IRHOD/CO/2008/SN3) epimastigotes assessed as disruption of cytoskeleton with disorganization of microtubule structure at IC25 after 96 hrs by transmission electron microscopic analysis; format: functional, organism-based
# [10] = tested on: Trypanosoma cruzi; test: Antitrypanosomal activity against Trypanosoma cruzi (IRHOD/CO/2008/SN3) infected in BALB/c mouse assessed as reduction in parasite specific antibodies level at 1 mg/kg/day, ip treated from day 5 to day 10 post-infection measured from day 30 to day 120 post-infection by ELISA; format: functional, organism-based
# Procedure, shortened: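 Female BALB/c mice (6–8 weeks, 20–25 g, groups of three) infected ip with 1 × 10⁵ metacyclic forms. Dosed 1 mg/kg/day ip on days 5–10 post-infection; infected untreated controls included. ELISA on blood diluted 1:50 in PBS, using excreted Fe-SOD antigen from epimastigotes, at days 30 and 120. Read-out is ΔA490 (day 120 minus day 30).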
# [11] = Toxicity in BALB/c mouse assessed as survival at 1 mg/kg/day, ip relative to control; format: organism-based; parameters: route intraperitoneal; conditions: in vivo
# Procedure, shortened: (§2)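 Female BALB/c mice (6-8 weeks, 20-25 g), groups of three, infected ip with 1 × 10⁵ T. cruzi SN3 metacyclic forms. Dosing ip at 1 mg/kg/day for five consecutive days (days 5-10 post-infection). Controls were uninfected, infected-untreated and uninfected-treated groups. Mice followed to day 120 post-infection, with deaths recorded.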
# [12] = tested on: Trypanosoma cruzi; test: Antitrypanosomal activity against Trypanosoma cruzi (IRHOD/CO/2008/SN3) infected in BALB/c mouse assessed as reduction in parasitemia at 1 mg/kg/day, ip treated from day 5 to day 10 post-infection measured on day 30 post-infection relative to control; format: functional; parameters: scale not given: the % may be the effect or the level left; conditions: route intraperitoneal
# Procedure, shortened: (§3)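 Female BALB/c mice (groups of three) infected ip with 1 × 10⁵ metacyclic forms. Given 1 mg/kg/day ip for five days (days 5–10 post-infection); infected untreated controls included. Mandibular-vein blood (5 µL) diluted 1:15 in citrate/lysis buffer, with trypomastigotes/mL counted every 3–4 days. Mean values reported.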
# [13] = tested on: Trypanosoma cruzi; test: Antitrypanosomal activity against Trypanosoma cruzi (IRHOD/CO/2008/SN3) infected in BALB/c mouse assessed as reduction in parasitemia at 1 mg/kg/day, ip treated from day 5 to day 10 post-infection measured on day 14 post-infection; format: functional, organism-based; procedure, shortened: as §3
# [14] = tested on: Trypanosoma cruzi; test: Antitrypanosomal activity against Trypanosoma cruzi (IRHOD/CO/2008/SN3) infected in African green monkey Vero cells assessed as reduction in number of trypomastigotes at IC25 treated for 12 hrs followed by compound-washout measured after 10 days by microscopic analysis relative to control; format: functional
# Procedure, shortened: (§4)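 Vero cells grown 2 days, then infected with metacyclic forms at 10:1. Drugs at IC25 added immediately after infection for 12 h at 37 °C, 5% CO2, then removed by washing. Cultures grown 10 days with medium renewed every 48 h. Methanol-fixed, Giemsa-stained preparations: % infected cells and amastigotes per infected cell over 200 host cells; trypomastigotes counted in the medium. Means of three experiments.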
# [15] = tested on: Trypanosoma cruzi; test: Antitrypanosomal activity against Trypanosoma cruzi (IRHOD/CO/2008/SN3) infected in African green monkey Vero cells assessed as reduction in infection rate at IC25 treated for 12 hrs followed by compound-washout measured after 10 days by microscopic analysis relative to control; format: functional; procedure, shortened: as §4
# [16] = tested on: Trypanosoma cruzi; test: Antitrypanosomal activity against Trypanosoma cruzi (IRHOD/CO/2008/SN3) infected in African green monkey Vero cells assessed as reduction in number of amastigotes at IC25 treated for 12 hrs followed by compound-washout measured after 10 days by microscopic analysis relative to control; format: functional; procedure, shortened: as §4
# [17] = tested on: Trypanosoma cruzi; test: Antitrypanosomal activity against Trypanosoma cruzi (IRHOD/CO/2008/SN3) epimastigotes assessed as parasite death at IC25 after 96 hrs by transmission electron microscopic analysis; format: functional, organism-based
# [18] = tested on: Trypanosoma cruzi; test: Antitrypanosomal activity against Trypanosoma cruzi (IRHOD/CO/2008/SN3) epimastigotes assessed as damaged glycosomes at IC25 after 96 hrs by transmission electron microscopic analysis; format: functional, organism-based
# [19] = tested on: Trypanosoma cruzi; test: Antitrypanosomal activity against Trypanosoma cruzi (IRHOD/CO/2008/SN3) epimastigotes assessed as damaged mitochondria at IC25 after 96 hrs by transmission electron microscopic analysis; format: functional, organism-based
# [20] = tested on: Trypanosoma cruzi; test: Antitrypanosomal activity against Trypanosoma cruzi (IRHOD/CO/2008/SN3) epimastigotes assessed as large vacuolization with lipidic type vacuoles occupying cytoplasm at IC25 after 96 hrs by transmission electron microscopic analysis; format: functional, organism-based
# [21] = tested on: Trypanosoma cruzi; test: Antitrypanosomal activity against Trypanosoma cruzi (IRHOD/CO/2008/SN3) epimastigotes assessed as presence of little electron-dense cytoplasm at IC25 after 96 hrs by transmission electron microscopic analysis; format: functional, organism-based
# [22] = tested on: Trypanosoma cruzi; test: Antitrypanosomal activity against Trypanosoma cruzi (IRHOD/CO/2008/SN3) epimastigotes assessed as change in ethanol level at IC25 after 96 hrs by [1H]-NMR spectroscopic analysis relative to control; format: functional
# Procedure, shortened: (§5)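 Epimastigote cultures started at 5 × 10⁵ cells/mL and given IC25 concentrations, with untreated control cultures. After 96 h at 28 °C, cells spun at 400 g for 10 min. Excreted metabolites in the supernatant identified by ¹H NMR chemical shifts.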
# [23] = tested on: Trypanosoma cruzi; test: Antitrypanosomal activity against Trypanosoma cruzi (IRHOD/CO/2008/SN3) epimastigotes assessed as change in succinate level at IC25 after 96 hrs by [1H]-NMR spectroscopic analysis relative to control; format: functional; procedure, shortened: as §5
# [24] = tested on: Trypanosoma cruzi; test: Antitrypanosomal activity against Trypanosoma cruzi (IRHOD/CO/2008/SN3) epimastigotes assessed as change in acetate level at IC25 after 96 hrs by [1H]-NMR spectroscopic analysis; format: functional, organism-based; procedure, shortened: as §5
# [25] = tested on: Trypanosoma cruzi; test: Antitrypanosomal activity against Trypanosoma cruzi (IRHOD/CO/2008/SN3) epimastigotes assessed as change in L-alanine level at IC25 after 96 hrs by [1H]-NMR spectroscopic analysis relative to control; format: functional; procedure, shortened: as §5
# [26] = tested on: Trypanosoma cruzi; test: Antitrypanosomal activity against Trypanosoma cruzi (IRHOD/CO/2008/SN3) epimastigotes assessed as change in L-lactate level at IC25 after 96 hrs by [1H]-NMR spectroscopic analysis relative to control; format: functional; procedure, shortened: as §5
# [27] = tested on: Mus musculus; test: Toxicity in BALB/c mouse assessed as mortality at 1 mg/kg/day, ip; format: organism-based; parameters: route intraperitoneal; conditions: in vivo; procedure, shortened: as §2
Structure (SMILES),IC50 [5] [µM],IC50 [6] [µM],IC50 [7] [µM],selectivity ratio [1],selectivity ratio [2],selectivity ratio [3],IC50 [4] [µM],Activity [10],Activity [12] [%],Activity [13],inhibition (INH) [14] [%],inhibition (INH) [15] [%],inhibition (INH) [16] [%],also measured
O=C(Cn1ccnc1[N+](=O)[O-])NCc1ccccc1 [BENZNIDAZOLE],–,–,–,–,–,–,–,Active,23,Active,41,19,37,Activity [8]: Active; Activity [9]: Active; survival [11]: 80%
Cn1nc(OCc2ccccc2)c2cc([N+](=O)[O-])ccc21,12,14.1,17.6,16.1,11,13.7,194,Active,33,Active,80,82,76,Activity [17]: Active; Activity [18]: Active; Activity [19]: Active; Activity [20]: Active; Activity [21]: Active; Activity [22]: 11%; Activity [23]: 35%; Activity [24]: inactive; Activity [25]: 19%; Activity [26]: 23%; Activity [27]: Non-toxic
CNCCOCCn1nc(OCc2ccccc2)c2cc([N+](=O)[O-])ccc21,14.5,16.6,19.1,14.7,11.2,12.9,214,Active,39,Active,75,78,63,Activity [17]: Active; Activity [18]: Active; Activity [19]: Active; Activity [20]: Active; Activity [21]: Active; Activity [22]: inactive; Activity [23]: 13%; Activity [24]: inactive; Activity [25]: inactive; Activity [26]: 17%; Activity [27]: Non-toxic
CN(CCOCCn1nc(OCc2ccccc2)c2cc([N+](=O)[O-])ccc21)CCOCCn1nc(OCc2ccccc2)c2cc([N+](=O)[O-])ccc21,16.5,16.5,26.6,7.8,4.8,7.8,128,–,–,–,–,–,–,–

# Further lines, with some results ahead:
IC50 [5] [µM],IC50 [6] [µM],IC50 [7] [µM],Structure (SMILES),selectivity ratio [1],selectivity ratio [2],selectivity ratio [3],IC50 [4] [µM],Activity [10],Activity [12] [%],Activity [13],inhibition (INH) [14] [%],inhibition (INH) [15] [%],inhibition (INH) [16] [%],also measured
20.7,26.5,27.3,COc1nn(CCOCCN)c2ccc([N+](=O)[O-])cc12,4.2,3.2,3.3,87.2,–,–,–,–,–,–,–
26.4,25.7,31.2,COc1nn(CCOCCNCCOCCn2nc(OC)c3cc([N+](=O)[O-])ccc32)c2ccc([N+](=O)[O-])cc12,0.6,0.5,0.6,16.9,–,–,–,–,–,–,–
20.4,27.9,24.6,COc1nn(CCOCCN(C)CCOCCn2nc(OC)c3cc([N+](=O)[O-])ccc32)c2ccc([N+](=O)[O-])cc12,6.3,4.1,4.6,130,–,–,–,–,–,–,–
20.5,23.4,26.7,CNCCOCCn1nc(OC)c2cc([N+](=O)[O-])ccc21,4.3,3.3,3.7,87.6,–,–,–,–,–,–,–
24.8,32.6,24.7,COc1nn(C)c2ccc([N+](=O)[O-])cc12,7.4,7.4,5.6,183,–,–,–,–,–,–,–
